Reference: ChEMBL document CHEMBL1153726, “Synthesis and anticancer activity of sclerophytin-inspired hydroisobenzofurans” (Bioorg Med Chem Lett, 2009)

Key:
Type in all cases: functional
[1] = test system: OVCAR-3; test: Growth inhibition of human OVCAR-3 cells after 96 hrs by MTT assay; details: OVCAR-3, 96 h
How it was run: (§1)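 Tested in the NCI 60-cell-line panel in five-dose format; GI50 and LC50 values reported for each cell line.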

[2] = test system: HT-29; test: Growth inhibition of human HT-29 cells at 10 uM after 96 hrs by MTT assay; set-up: scale not given: the % may be the effect or the level left
[3] = test system: DU-145; test: Growth inhibition of human DU145 cells at 100 nM after 96 hrs by MTT assay; set-up: scale not given: the % may be the effect or the level left
[4] = test system: OVCAR-4; test: Growth inhibition of human OVCAR4 cells at 100 nM after 96 hrs by MTT assay; set-up: scale not given: the % may be the effect or the level left
[5] = test system: HCC 2998; test: Growth inhibition of human HCC2998 cells at 1 uM after 96 hrs by MTT assay; set-up: scale not given: the % may be the effect or the level left
[6] = test system: MDA-MB-435; test: Growth inhibition of human MDA-MB-435 cells at 10 nM after 96 hrs by MTT assay; set-up: scale not given: the % may be the effect or the level left
[7] = test system: RXF 393; test: Growth inhibition of human RXF393 cells at 100 nM after 96 hrs by MTT assay; set-up: scale not given: the % may be the effect or the level left
[8] = test system: RXF 393; test: Growth inhibition of human RXF393 cells after 96 hrs by MTT assay; details: RXF 393, 96 h; how it was run: as §1
[9] = test system: NCI-H322M; test: Growth inhibition of human NCI-H322M cells at 10 nM after 96 hrs by MTT assay; set-up: scale not given: the % may be the effect or the level left
[10] = test system: IGROV-1; test: Growth inhibition of human IGROV1 cells at 1 uM after 96 hrs by MTT assay; set-up: scale not given: the % may be the effect or the level left
[11] = test system: NCI-H226; test: Growth inhibition of human NCI-H226 cells at 1 uM after 96 hrs by MTT assay; set-up: scale not given: the % may be the effect or the level left
[12] = test system: OVCAR-5; test: Growth inhibition of human OVCAR5 cells at 1 uM after 96 hrs by MTT assay; set-up: scale not given: the % may be the effect or the level left
[13] = test system: SF-539; test: Growth inhibition of human SF539 cells at 10 nM after 96 hrs by MTT assay; set-up: scale not given: the % may be the effect or the level left
[14] = test system: SR; test: Growth inhibition of human SR cells at 100 nM after 96 hrs by MTT assay; set-up: scale not given: the % may be the effect or the level left
[15] = test system: SK-MEL-28; test: Growth inhibition of human SK-MEL-28 cells at 1 nM after 96 hrs by MTT assay; set-up: scale not given: the % may be the effect or the level left
[16] = test system: MDA-MB-435; test: Growth inhibition of human MDA-MB-435 cells at 1 uM after 96 hrs by MTT assay; set-up: scale not given: the % may be the effect or the level left
[17] = test system: M14; test: Growth inhibition of human M14 cells at 1 uM after 96 hrs by MTT assay; set-up: scale not given: the % may be the effect or the level left
[18] = test system: MDA-MB-435; test: Growth inhibition of human MDA-MB-435 cells at 10 uM after 96 hrs by MTT assay; set-up: scale not given: the % may be the effect or the level left
[19] = test system: M14; test: Growth inhibition of human M14 cells at 10 nM after 96 hrs by MTT assay; set-up: scale not given: the % may be the effect or the level left
[20] = test system: SF-295; test: Growth inhibition of human SF295 cells at 1 nM after 96 hrs by MTT assay; set-up: scale not given: the % may be the effect or the level left
[21] = test system: SF-268; test: Growth inhibition of human SF268 cells at 1 nM after 96 hrs by MTT assay; set-up: scale not given: the % may be the effect or the level left
[22] = test system: COLO 205; test: Growth inhibition of human COLO205 cells at 1 uM after 96 hrs by MTT assay; set-up: scale not given: the % may be the effect or the level left
[23] = test system: A549; test: Growth inhibition of human A549 cells at 1 uM after 96 hrs by MTT assay; set-up: scale not given: the % may be the effect or the level left
[24] = test system: SF-539; test: Growth inhibition of human SF539 cells after 96 hrs by MTT assay; details: SF-539, 96 h; how it was run: as §1
[25] = test system: HOP-62; test: Growth inhibition of human HOP62 cells at 1 nM after 96 hrs by MTT assay; set-up: scale not given: the % may be the effect or the level left
[26] = test system: SW-620; test: Growth inhibition of human SW620 cells at 1 uM after 96 hrs by MTT assay; set-up: scale not given: the % may be the effect or the level left
[27] = test system: K562; test: Growth inhibition of human K562 cells at 10 nM after 96 hrs by MTT assay; set-up: scale not given: the % may be the effect or the level left
[28] = test system: A549; test: Growth inhibition of human A549 cells after 96 hrs by MTT assay; details: A549, 96 h
[29] = test system: OVCAR-5; test: Growth inhibition of human OVCAR5 cells at 10 uM after 96 hrs by MTT assay; set-up: scale not given: the % may be the effect or the level left
[30] = Growth inhibition of human Hs 578T cells after 96 hrs by MTT assay
How it was run: (§2)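 Run in the NCI 60 human tumour cell line panel as a five-dose assay. GI50 and LC50 were reported for each cell line.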

[31] = test system: OVCAR-3; test: Growth inhibition of human OVCAR-3 cells at 1 uM after 96 hrs by MTT assay; set-up: scale not given: the % may be the effect or the level left
[32] = test system: U-251; test: Growth inhibition of human U251 cells after 96 hrs by MTT assay; details: U-251, 96 h; how it was run: as §1
[33] = test system: UACC-257; test: Growth inhibition of human UACC257 cells at 10 nM after 96 hrs by MTT assay; set-up: scale not given: the % may be the effect or the level left
[34] = test system: IGROV-1; test: Growth inhibition of human IGROV1 cells at 100 nM after 96 hrs by MTT assay; set-up: scale not given: the % may be the effect or the level left
[35] = test system: NCI-H522; test: Growth inhibition of human NCI-H522 cells at 1 nM after 96 hrs by MTT assay; set-up: scale not given: the % may be the effect or the level left
[36] = test system: 786-0; test: Growth inhibition of human 786-0 cells after 96 hrs by MTT assay; details: 786-0, 96 h
[37] = test system: EKVX; test: Growth inhibition of human EKVX cells after 96 hrs by MTT assay; how it was run: as §2
[38] = test system: BT-549; test: Growth inhibition of human BT549 cells at 1 nM after 96 hrs by MTT assay; set-up: scale not given: the % may be the effect or the level left
[39] = read-out: LC50 (the source's name)
[40] = read-out: Log10GI50 (converted)
[41] = read-out: Log10LC50 (converted)

With C=C(C)[C@H]1CC=C(C)C2=CO[C@@H](c3ccccc3F)[C@@H]21 the GI50 ([1]; read-out: GI50) was 3.24 µM, the CC50 [1, 39] was 36.5 µM and the GI50 [1, 40] was 3.24 µM. It also gave a CC50 [1, 41] of 36.3 µM, a TGI ([1]; read-out: Log10TGI (converted)) of 12.9 µM and a TGI ([1]; read-out: TGI) of 12.8 µM. It also gave an Activity [2] of 89.53%, an Activity [3] of 87% and an Activity [4] of 76%. For the same molecule, the Activity [5] was 39%, the Activity [6] was 83% and the Activity [7] was 84%. It also gave a GI50 ([8]; read-out: GI50) of 7 µM, a CC50 [8, 39] of 64.7 µM and a GI50 [8, 40] of 6.92 µM. It also gave a CC50 [8, 41] of 64.6 µM, a TGI ([8]; read-out: Log10TGI (converted)) of 24 µM and a TGI ([8]; read-out: TGI) of 23.9 µM. The Activity [9] was 84%, the Activity [10] was 56% and the Activity [11] was 32%. It also gave an Activity [12] of 126%, an Activity [13] of 90% and an Activity [14] of 47%. It also gave an Activity [15] of 98%, an Activity [16] of 4% and an Activity [17] of 43%. It also gave an Activity [18] of 109.16%, an Activity [19] of 89% and an Activity [20] of 96%. The Activity [21] was 91%, the Activity [22] was 50% and the Activity [23] was 38%. The GI50 ([24]; read-out: GI50) was 6.82 µM, the CC50 [24, 39] was 44.8 µM and the GI50 [24, 40] was 6.76 µM. It also gave a CC50 [24, 41] of 44.7 µM, a TGI ([24]; read-out: Log10TGI (converted)) of 20 µM and a TGI ([24]; read-out: TGI) of 20 µM. For the same molecule, the Activity [25] was 95%, the Activity [26] was 23% and the Activity [27] was 95%. For the same molecule, the GI50 ([28]; read-out: GI50) was 6.17 µM, the CC50 [28, 39] was > 100 µM and the GI50 [28, 40] was 6.17 µM. The CC50 [28, 41] was > 100 µM, the TGI ([28]; read-out: Log10TGI (converted)) was 30.2 µM and the TGI ([28]; read-out: TGI) was 30.1 µM. The Activity [29] was 100.16%, the GI50 ([30]; read-out: GI50) was 2.72 µM and the CC50 [30, 39] was > 100 µM. The GI50 [30, 40] was 2.69 µM, the CC50 [30, 41] was > 100 µM and the TGI ([30]; read-out: Log10TGI (converted)) was 24.5 µM. It also gave a TGI ([30]; read-out: TGI) of 24.8 µM, an Activity [31] of 12% and a GI50 ([32]; read-out: GI50) of 3.06 µM. For the same molecule, the CC50 [32, 39] was 37.7 µM, the GI50 [32, 40] was 3.09 µM and the CC50 [32, 41] was 38 µM. For the same molecule, the TGI ([32]; read-out: Log10TGI (converted)) was 14.1 µM, the TGI ([32]; read-out: TGI) was 14.2 µM and the Activity [33] was 90%. For the same molecule, the Activity [34] was 83%, the Activity [35] was 82% and the GI50 ([36]; read-out: GI50) was 8.73 µM. The CC50 [36, 39] was 48.1 µM, the GI50 [36, 40] was 8.71 µM and the CC50 [36, 41] was 47.9 µM. It also gave a TGI ([36]; read-out: Log10TGI (converted)) of 21.4 µM, a TGI ([36]; read-out: TGI) of 21.5 µM and a GI50 ([37]; read-out: GI50) of 3.37 µM. It also gave a CC50 [37, 39] of 80.3 µM, a GI50 [37, 40] of 3.39 µM and a CC50 [37, 41] of 79.4 µM. It also gave a TGI ([37]; read-out: Log10TGI (converted)) of 19.5 µM, a TGI ([37]; read-out: TGI) of 19.4 µM and an Activity [38] of 97%.
